Laboratory results as given in the M2OR odorant receptor database.

Assays:
Details in all cases: stereoisomer not certain
[1] = biological target: OR4D1 (Homo sapiens) (UniProt Q15615)
Procedure, shortened: (§1)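 Each entry records the cell line, G-protein, co-transfected protein and tags used. Methods varied with the source, often transient luciferase assays in mammalian cell lines. A receptor–molecule pair is called responsive (active) if the original authors judged its signal statistically different from baseline and non-responsive (inactive) otherwise.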

[2] = biological target: OR4D10 (Homo sapiens) (UniProt Q8NGI6)
Procedure, shortened: as §1

[3] = biological target: OR4D11 (Homo sapiens) (UniProt Q8NGI4)
Procedure, shortened: as §1

[4] = biological target: OR4D2 (Homo sapiens) (UniProt P58180)
Procedure, shortened: as §1

[5] = biological target: OR4D5 (Homo sapiens) (UniProt Q8NGN0)
Procedure, shortened: as §1

[6] = biological target: OR4D6 (Homo sapiens) (UniProt Q8NGJ1)
Procedure, shortened: as §1

[7] = biological target: OR4D9 (Homo sapiens) (UniProt Q8NGE8)
Procedure, shortened: as §1

[8] = biological target: OR4E1 (Homo sapiens) (UniProt P0C645)
Procedure, shortened: as §1

[9] = biological target: OR4E2 (Homo sapiens) (UniProt Q8NGC2)
Procedure, shortened: as §1

[10] = biological target: OR4F15 (Homo sapiens) (UniProt Q8NGB8)
Procedure, shortened: as §1

[11] = biological target: OR4F17 (Homo sapiens) (UniProt Q8NGA8)
Procedure, shortened: as §1

[12] = biological target: OR4F21 (Homo sapiens) (UniProt O95013)
Procedure, shortened: as §1

[13] = system: OR4CD V133I
Procedure, shortened: as §1

[14] = system: OR4CF
Procedure, shortened: as §1

[15] = system: OR4CG T76A
Procedure, shortened: as §1

[16] = system: OR4D1
Procedure, shortened: as §1

[17] = system: OR4D2
Procedure, shortened: as §1

[18] = system: OR4D6
Procedure, shortened: as §1

[19] = system: OR4E2 A119T
Procedure, shortened: as §1

[20] = system: OR4E2
Procedure, shortened: as §1

Measured: odorant receptor agonist call

Sequence of OR4D10 (Homo sapiens) (Q8NGI6 whole entry): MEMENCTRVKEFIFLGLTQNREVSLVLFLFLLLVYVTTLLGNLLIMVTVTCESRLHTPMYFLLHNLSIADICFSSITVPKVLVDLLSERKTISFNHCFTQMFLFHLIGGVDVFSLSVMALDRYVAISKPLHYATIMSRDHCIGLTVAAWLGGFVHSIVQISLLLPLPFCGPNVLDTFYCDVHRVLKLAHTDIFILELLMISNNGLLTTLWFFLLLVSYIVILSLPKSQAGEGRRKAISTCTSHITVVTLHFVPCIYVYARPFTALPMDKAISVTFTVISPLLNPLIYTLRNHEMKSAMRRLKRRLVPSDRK
Sequence of OR4D6 (Homo sapiens) (Q8NGJ1 whole entry): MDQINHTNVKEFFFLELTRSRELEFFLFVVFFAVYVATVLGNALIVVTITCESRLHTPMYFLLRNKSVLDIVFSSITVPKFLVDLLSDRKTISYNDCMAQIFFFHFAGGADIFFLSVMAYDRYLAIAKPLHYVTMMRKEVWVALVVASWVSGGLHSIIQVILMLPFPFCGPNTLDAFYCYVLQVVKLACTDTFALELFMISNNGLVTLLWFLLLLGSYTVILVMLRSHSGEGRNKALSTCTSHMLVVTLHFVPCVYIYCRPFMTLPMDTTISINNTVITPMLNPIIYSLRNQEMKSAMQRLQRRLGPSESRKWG
Sequence of OR4F21 (Homo sapiens) (O95013 whole entry): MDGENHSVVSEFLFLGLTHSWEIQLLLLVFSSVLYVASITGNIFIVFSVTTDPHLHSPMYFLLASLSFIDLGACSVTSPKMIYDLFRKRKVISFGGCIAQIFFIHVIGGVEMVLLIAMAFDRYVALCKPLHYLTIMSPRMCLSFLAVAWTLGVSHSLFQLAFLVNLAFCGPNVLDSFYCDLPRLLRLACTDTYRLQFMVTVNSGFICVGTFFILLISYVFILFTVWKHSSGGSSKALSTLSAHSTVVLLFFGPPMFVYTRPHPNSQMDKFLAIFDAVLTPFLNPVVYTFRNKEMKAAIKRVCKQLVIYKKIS
Sequence of OR4D2 (Homo sapiens) (P58180 whole entry): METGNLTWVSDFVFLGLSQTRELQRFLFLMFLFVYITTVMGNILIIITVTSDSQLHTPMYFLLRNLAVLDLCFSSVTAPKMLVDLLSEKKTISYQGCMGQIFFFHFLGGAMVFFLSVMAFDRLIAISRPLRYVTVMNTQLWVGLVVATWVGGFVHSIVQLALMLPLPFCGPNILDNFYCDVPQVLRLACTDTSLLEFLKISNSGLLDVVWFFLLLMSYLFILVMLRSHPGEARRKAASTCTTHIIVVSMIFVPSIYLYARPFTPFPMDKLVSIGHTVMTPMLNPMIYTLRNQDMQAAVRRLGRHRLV
Sequence of OR4F17 (Homo sapiens) (Q8NGA8 whole entry): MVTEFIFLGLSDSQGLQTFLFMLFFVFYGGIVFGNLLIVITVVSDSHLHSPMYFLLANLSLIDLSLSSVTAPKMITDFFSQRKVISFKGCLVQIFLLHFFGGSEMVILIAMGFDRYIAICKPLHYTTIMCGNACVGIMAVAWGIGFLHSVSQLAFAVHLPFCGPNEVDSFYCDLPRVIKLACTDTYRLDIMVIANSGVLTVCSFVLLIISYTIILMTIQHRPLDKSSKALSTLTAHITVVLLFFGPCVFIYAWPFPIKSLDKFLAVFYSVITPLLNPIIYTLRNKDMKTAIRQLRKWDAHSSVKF
Sequence of OR4D11 (Homo sapiens) (Q8NGI4 whole entry): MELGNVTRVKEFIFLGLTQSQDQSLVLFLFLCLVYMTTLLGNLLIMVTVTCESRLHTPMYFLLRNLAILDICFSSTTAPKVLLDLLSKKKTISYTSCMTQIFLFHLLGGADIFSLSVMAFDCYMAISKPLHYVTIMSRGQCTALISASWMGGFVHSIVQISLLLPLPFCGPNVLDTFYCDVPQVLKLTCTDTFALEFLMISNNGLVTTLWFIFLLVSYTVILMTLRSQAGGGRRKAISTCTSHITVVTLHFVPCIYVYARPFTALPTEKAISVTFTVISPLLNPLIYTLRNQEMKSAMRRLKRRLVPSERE
Sequence of OR4E2 (Homo sapiens) (Q8NGC2 whole entry): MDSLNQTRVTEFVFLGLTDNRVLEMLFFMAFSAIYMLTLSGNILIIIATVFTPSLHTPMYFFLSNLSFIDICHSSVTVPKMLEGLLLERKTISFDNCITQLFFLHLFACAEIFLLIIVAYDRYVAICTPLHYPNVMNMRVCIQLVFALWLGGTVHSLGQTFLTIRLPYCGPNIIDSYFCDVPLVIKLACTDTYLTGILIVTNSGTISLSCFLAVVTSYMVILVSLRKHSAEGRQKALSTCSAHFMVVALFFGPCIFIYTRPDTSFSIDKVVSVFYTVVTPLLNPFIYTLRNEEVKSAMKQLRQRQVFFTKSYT
Sequence of OR4D9 (Homo sapiens) (Q8NGE8 whole entry): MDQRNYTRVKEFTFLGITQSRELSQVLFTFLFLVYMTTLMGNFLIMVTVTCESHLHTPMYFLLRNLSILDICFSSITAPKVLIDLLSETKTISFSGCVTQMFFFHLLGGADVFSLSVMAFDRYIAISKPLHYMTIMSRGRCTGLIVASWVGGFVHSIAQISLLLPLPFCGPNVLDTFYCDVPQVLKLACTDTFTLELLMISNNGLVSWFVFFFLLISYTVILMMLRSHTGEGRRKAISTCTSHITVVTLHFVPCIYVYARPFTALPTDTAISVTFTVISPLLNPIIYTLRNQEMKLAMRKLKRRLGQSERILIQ
Sequence of OR4D5 (Homo sapiens) (Q8NGN0 whole entry): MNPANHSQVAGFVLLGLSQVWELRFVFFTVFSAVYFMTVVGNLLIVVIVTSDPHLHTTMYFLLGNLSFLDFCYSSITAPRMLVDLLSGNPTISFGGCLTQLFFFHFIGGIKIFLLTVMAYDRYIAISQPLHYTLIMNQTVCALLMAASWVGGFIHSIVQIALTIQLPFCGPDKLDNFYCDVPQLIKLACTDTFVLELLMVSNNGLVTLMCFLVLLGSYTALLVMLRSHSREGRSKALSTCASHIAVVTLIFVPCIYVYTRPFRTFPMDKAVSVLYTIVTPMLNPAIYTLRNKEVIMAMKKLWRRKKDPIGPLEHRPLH
Sequence of OR4F15 (Homo sapiens) (Q8NGB8 whole entry): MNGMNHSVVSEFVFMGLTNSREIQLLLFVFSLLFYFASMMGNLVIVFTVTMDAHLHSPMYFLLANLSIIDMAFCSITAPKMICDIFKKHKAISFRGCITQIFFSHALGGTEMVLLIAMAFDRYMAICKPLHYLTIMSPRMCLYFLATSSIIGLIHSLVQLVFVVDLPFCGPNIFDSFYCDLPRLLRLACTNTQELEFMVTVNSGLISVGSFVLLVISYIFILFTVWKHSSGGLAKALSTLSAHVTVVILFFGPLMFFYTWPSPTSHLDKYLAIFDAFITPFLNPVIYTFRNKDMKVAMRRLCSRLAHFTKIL
Sequence of OR4D1 (Homo sapiens) (Q15615 whole entry): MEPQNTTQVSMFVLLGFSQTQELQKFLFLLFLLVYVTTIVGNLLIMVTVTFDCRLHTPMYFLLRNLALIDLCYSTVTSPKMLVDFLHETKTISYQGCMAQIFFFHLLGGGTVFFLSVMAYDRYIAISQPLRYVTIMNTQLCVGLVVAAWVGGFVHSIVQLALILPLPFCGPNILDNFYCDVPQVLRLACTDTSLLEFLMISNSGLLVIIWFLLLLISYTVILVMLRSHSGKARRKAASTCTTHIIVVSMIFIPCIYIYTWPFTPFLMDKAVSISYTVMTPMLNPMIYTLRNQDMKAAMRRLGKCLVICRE
Sequence of OR4D6 (as listed by the source): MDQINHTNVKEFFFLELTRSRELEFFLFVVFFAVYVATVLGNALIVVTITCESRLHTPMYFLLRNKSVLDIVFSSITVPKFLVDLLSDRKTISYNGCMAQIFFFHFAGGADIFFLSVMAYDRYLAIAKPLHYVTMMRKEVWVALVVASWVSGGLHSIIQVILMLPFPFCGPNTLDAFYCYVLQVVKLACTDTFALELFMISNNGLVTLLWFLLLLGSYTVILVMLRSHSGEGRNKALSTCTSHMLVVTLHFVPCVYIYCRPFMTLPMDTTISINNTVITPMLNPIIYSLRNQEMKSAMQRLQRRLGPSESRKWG
Sequence of OR4D2 (as listed by the source): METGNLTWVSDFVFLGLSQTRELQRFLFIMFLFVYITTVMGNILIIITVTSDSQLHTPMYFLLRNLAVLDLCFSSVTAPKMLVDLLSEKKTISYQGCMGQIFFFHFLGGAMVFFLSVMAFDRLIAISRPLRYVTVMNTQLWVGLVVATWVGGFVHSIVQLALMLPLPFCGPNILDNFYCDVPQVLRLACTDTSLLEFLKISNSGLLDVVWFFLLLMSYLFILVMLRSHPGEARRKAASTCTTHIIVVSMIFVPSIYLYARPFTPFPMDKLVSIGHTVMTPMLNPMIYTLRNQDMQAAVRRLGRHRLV
Sequence of OR4CF (as listed by the source): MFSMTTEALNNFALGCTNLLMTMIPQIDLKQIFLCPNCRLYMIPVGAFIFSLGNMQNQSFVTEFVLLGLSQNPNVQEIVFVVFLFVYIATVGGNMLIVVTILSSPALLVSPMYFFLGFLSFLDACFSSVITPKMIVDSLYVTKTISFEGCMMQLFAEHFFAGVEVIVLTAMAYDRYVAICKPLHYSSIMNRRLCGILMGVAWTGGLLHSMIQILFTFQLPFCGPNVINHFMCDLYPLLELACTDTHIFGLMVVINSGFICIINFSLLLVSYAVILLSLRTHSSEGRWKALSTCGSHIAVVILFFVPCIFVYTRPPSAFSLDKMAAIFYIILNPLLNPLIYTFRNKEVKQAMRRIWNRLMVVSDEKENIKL
Sequence of OR4E2 (as listed by the source): as the sequence (Q8NGC2 whole entry) above, with V118M, Q234R counted along it
Sequence of OR4CD V133I (as listed by the source, stated change not applied): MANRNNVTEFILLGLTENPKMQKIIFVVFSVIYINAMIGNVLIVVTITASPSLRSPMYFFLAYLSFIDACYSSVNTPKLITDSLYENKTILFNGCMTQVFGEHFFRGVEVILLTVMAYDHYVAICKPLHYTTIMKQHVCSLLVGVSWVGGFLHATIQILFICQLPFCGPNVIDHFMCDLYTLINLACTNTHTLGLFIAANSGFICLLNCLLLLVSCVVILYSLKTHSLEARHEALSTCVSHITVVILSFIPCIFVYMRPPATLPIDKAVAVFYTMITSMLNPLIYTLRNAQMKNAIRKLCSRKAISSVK
Sequence of OR4E2 A119T (as listed by the source, stated change not applied): as the sequence (Q8NGC2 whole entry) above, with V118M, A119T, Q234R counted along it

Cc1c([N+](=O)[O-])c(C)c([N+](=O)[O-])c(C(C)(C)C)c1[N+](=O)[O-]
inactive: [1] | [2] | [3] | [4] | [5] | [6] | [7] | [8] | [9] | [10] | [11] | [12]

C=CCOC(=O)Cc1ccccc1
inactive: [13] | [14] | [15] | [1] | [2] | [3] | [16] | [4] | [17] | [5] | [6] | [18] | [7] | [9] | [19] | [20] | [10] | [11] | [12]
